Eight compounds from ChEMBL document CHEMBL2163291, “Synthesis of pyrazole peptidomimetics and their inhibition against A549 lung cancer cells” (Bioorg Med Chem Lett, 2012) can be followed below.

The structures appear in SMILES notation. Calls of active or inactive are those of the source. No cut-off for these calls is given here.

Assay [1] deals with A549. The experiment in a line: Cytotoxicity against human A549 cells assessed cell viability after 48 hrs by SRB assay. The assay is classed as functional, cell-based. To be noted: for IC50: A549, 48 h. A digest of the protocol:
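A549 cells were treated for 48 h and net growth was measured by sulforhodamine B colorimetric assay. IC50 is the concentration causing a 50% decrease in net cell growth. Test levels were 40, 60 and 80 µM.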
In general terms: In SRB staining, fixed cells bind dye roughly in proportion to their protein.

In assay [2] the test system is A549. The experiment in a line: Induction of apoptosis in human A549 cells assessed as chromatin condensation at 80 uM after 48 hrs by Hoechst 33258 staining-based fluorescent microscopy. The format is functional, cell-based. The gist of the method: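 A549 cells were exposed to compound at 80 µM for 48 h, then stained with Hoechst 33258. Nuclei were examined by fluorescence microscopy for chromatin condensation and apoptotic bodies, against an untreated control group.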

Assay [3] concerns A549. Kind of assay: Cytotoxicity against human A549 cells assessed as cell viability at 40 uM after 48 hrs by SRB assay. The assay is classed as functional, cell-based. A digest of the protocol: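 A549 cells were treated at 40, 60 or 80 µM, or left untreated (control), for 48 h. Viability was read by sulforhodamine B colorimetric assay against untreated cells, n = 3, mean ± SE.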

Assay [4] relates to A549. Kind of assay: Induction of necrosis in human A549 cells at 80 uM after 48 hrs by LDH release assay. The assay is classed as functional, cell-based. The gist of the method: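 A549 cells were treated at 80 µM, or with 0.1% DMSO or left untreated as control, for 48 h. LDH release into the cells' surroundings served as the necrosis read-out, n = 3, mean ± SE.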
Assay [5] concerns A549. Kind of assay: Induction of autophagy in human A549 cells assessed as increase in LC3-2 level at 80 uM after 48 hrs by Western blot analysis relative to beta-actin. The format is functional, cell-based. The gist of the method: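 A549 cells were treated at 80 µM for 48 h. LC3-II protein was detected by immunoblot and normalized to β-actin, expressed as percent of control, n = 3.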

For assay [6], the system named is A549. The experiment in a line: Cell cycle arrest in human A549 cells assessed as accumulation at G1 phase at 80 uM after 48 hrs by FACS flow cytometry (reference value: 55.94%). The assay is classed as functional.
Assay [7] concerns A549. Kind of assay: Cell cycle arrest in human A549 cells assessed as accumulation at S phase at 80 uM after 48 hrs by FACS flow cytometry (reference value: 34.67 %). The format is functional.
The test system of assay [8] is A549. The experiment in a line: Cell cycle arrest in human A549 cells assessed as accumulation at G2 phase at 80 uM after 48 hrs by FACS flow cytometry (reference value: 9.39 %). The assay is classed as functional.

As a reminder, the IC50 is the concentration that inhibits the measured activity by half. Lower therefore signals inhibition by little substance. Regarding `CCOC(=O)[C@@H](CO)NC(=O)c1cc(-c2ccccc2)nn1Cc1ccc(C(C)(C)C)cc1`, the Activity result in the assay with A549 [1] is “Dose-dependent effect”; with A549 [6], 72.31%; with A549 [7] it was 21.63%; with A549 [8], 6.06%. In the assay on A549 [1], this compound yielded an IC50 of 36.1 µM. The outcome with A549 [2], in the assay on A549 [3] and with A549 [5] was Active. In the assay on A549 [4], the result was inactive.
With `CCOC(=O)[C@@H](CS)NC(=O)c1cc(-c2ccc(Cl)cc2)nn1Cc1ccccc1`, the outcome in the assay with A549 [2] and with A549 [5] was Active. In addition, the result in the assay with A549 [4] was inactive. Further, the Activity in the assay on A549 [6] amounted to 60.2%; with A549 [7], 32.55%; in the assay on A549 [8] it was 7.25%.
In the case of `CCOC(=O)CNC(=O)c1cc(-c2ccc(Cl)cc2)nn1Cc1ccccc1`, the outcome in the assay with A549 [2] and with A549 [5] was Active. Besides, the result with A549 [4] was inactive. The Activity with A549 [6] was found to be 57.39%; with A549 [7] it was 34.04%; in the assay with A549 [8], 8.57%.
In the case of `CCOC(=O)[C@@H](CO)NC(=O)c1cc(-c2ccc(Cl)cc2)nn1Cc1ccc(C(C)(C)C)cc1`, the Activity result was “Dose-dependent effect” in the assay on A549 [1], 79.54% in the assay with A549 [6], 19.53% in the assay on A549 [7] and 0.92% in the assay with A549 [8]. This compound also had an IC50 in the assay on A549 [1] of 38.8 µM. Also, the outcome in the assay with A549 [2], in the assay with A549 [3] and with A549 [5] was Active. In addition, the outcome with A549 [4] was inactive.
For the compound `CCOC(=O)CNC(=O)c1cc(-c2ccc(Cl)cc2)nn1Cc1ccc(C(C)(C)C)cc1`, the Activity result is “Dose-dependent effect” in the assay with A549 [1], 76.06% in the assay with A549 [6], 19.91% in the assay with A549 [7] and 4.04% in the assay with A549 [8]. In the assay on A549 [1], this compound showed a concentration for half-maximal inhibition (IC50) of 63.4 µM. Also, the outcome in the assay with A549 [2] and in the assay with A549 [5] was Active. Also, the outcome in the assay with A549 [4] was inactive.
Turning to `CCOC(=O)[C@@H](CO)NC(=O)c1cc(-c2ccccc2)nn1Cc1ccccc1`, the Activity result is “Dose-dependent effect” in the assay on A549 [1], 57.48% with A549 [6], 34.44% with A549 [7] and 8.08% in the assay on A549 [8]. The IC50 in the assay on A549 [1] came to 56.1 µM. Besides, the result in the assay with A549 [2] and with A549 [5] was Active. For the same compound, the outcome in the assay with A549 [4] was inactive.
`O=c1[nH]cc(F)c(=O)[nH]1` [FLUOROURACIL] showed an IC50 in the assay on A549 [1] of 4.21 µM.
In the case of `CCOC(=O)[C@@H](CO)NC(=O)c1cc(-c2ccc(Cl)cc2)nn1Cc1ccccc1`, the Activity entry in the assay on A549 [1] is “Dose-dependent effect”; in the assay with A549 [6], 59.23%; in the assay with A549 [7] it was 40.08%; in the assay with A549 [8] it was 0.69%. The compound also registered an IC50 with A549 [1] of 56.8 µM. Besides, the result in the assay on A549 [2] and with A549 [5] was Active. The result with A549 [4] was inactive.
